# Columns and labels:
# [1] = system: DIO male Golden Syrian hamsters; experiment: Oral glucose tolerance test in DIO hamsters; type: in vivo, hamster; details: TRC210258 6 mg/kg intraperitoneal, sitagliptin 3 mg/kg oral
# In short: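 Hamsters made obese on 45% kcal-fat diet for 8±2 weeks. Double-dummy dosing: i.p. vehicle 0.9% Na-CMC + 0.1% Tween-80 in PBS pH 7.4, oral vehicle 0.5% Tween-80 + 0.5% Na-CMC in water. Oral glucose tolerance test done during treatment. Retro-orbital sampling under mild anaesthesia into K-EDTA. Plasma glucose by autoanalyzer; insulin by hamster-specific ELISA.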
# [2] = molecular target: T1, human TGR5 receptor (Homo sapiens, UniProt Q8TDU6); type: cell-based
# T1 sequence (Q8TDU6 1-330): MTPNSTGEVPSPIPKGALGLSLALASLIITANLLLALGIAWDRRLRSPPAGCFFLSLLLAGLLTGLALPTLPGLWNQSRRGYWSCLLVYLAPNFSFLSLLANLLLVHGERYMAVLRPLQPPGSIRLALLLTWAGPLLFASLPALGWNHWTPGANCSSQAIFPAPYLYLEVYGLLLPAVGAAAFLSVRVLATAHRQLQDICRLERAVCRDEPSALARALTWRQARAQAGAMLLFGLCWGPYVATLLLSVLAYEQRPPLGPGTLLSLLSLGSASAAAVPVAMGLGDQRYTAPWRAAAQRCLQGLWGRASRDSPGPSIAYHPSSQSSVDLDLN
# [3] = system: NCI-H716 human enteroendocrine cell line; experiment: TGR5-mediated GLP1 secretion; type: cell-based; details: NCI-H716 cells, 1 hour, in presence of 0.05% sitagliptin; versus vehicle
# In short: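 NCI-H716 human enteroendocrine cells exposed 1 h to vehicle, test compound or lithocholic acid (positive control), with 0.05% DPP-4 inhibitor sitagliptin present. Active GLP1 in culture supernatant measured by ELISA, expressed in pM. Two experiments, each in duplicate, averaged.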
# [4] = system: high-fat DIO C57bl/6J mice; experiment: Glycemic control; type: in vivo, mouse; details: 4 weeks of treatment, 9 mg/kg oral once daily
# In short: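 DIO C57bl/6J males on 45% kcal-fat diet for 8±2 weeks before study, diet continued. Oral dosing once daily for 4 weeks in 0.5% w/v Tween-80 + 0.5% w/v Na-CMC in water. OGTT: 6 h fast, dose, 0-min sample 15 min later, glucose 2 g/kg, tail-snip samples at 15–120 min. K-EDTA plasma; glucose by autoanalyzer, fasting insulin by rat/mouse ELISA.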
# [5] = system: DIO male Golden Syrian hamsters; experiment: Plasma lipid parameters in high fat-fed DIO hamsters, experiment C; type: in vivo, hamster; details: end of treatment week 5, 6 mg/kg intraperitoneal
# [6] = system: DIO male Golden Syrian hamsters; experiment: Oral fat tolerance test; type: in vivo, hamster; details: week 4, 6 mg/kg intraperitoneal
# In short: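 Male Golden Syrian hamsters fed 45% kcal-fat diet for 8±2 weeks. Test compound given i.p. in 0.9% Na-CMC + 0.1% Tween-80 in PBS pH 7.4, with oral vehicle dummy. At end of week 4: 6 h fast, pre-load sample, oral olive oil 5 mL/kg, samples at 60–240 min. Retro-orbital bleeds under mild anaesthesia; K-EDTA plasma triglyceride by autoanalyzer.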
# [7] = Pharmacokinetics in DIO mice; type: in vivo, mouse
# [8] = Pharmacokinetics in DIO hamsters; type: in vivo, hamster
# [9] = DIO mice, 9 mg/kg orally, mean ± standard deviation
# [10] = DIO hamsters, 6 mg/kg intraperitoneally, mean ± standard deviation
Structure (SMILES),AUC(0–120 min) for insulin in oral glucose tolerance test [1],EC50 [2],GLP1 secretion [3],Homeostasis Model of Assessment-Insulin Resistance (HOMA-IR) [4],improvement (reduction) in LDL cholesterol vs vehicle control [5],improvement (reduction) in non-HDL cholesterol vs vehicle control [5],improvement (reduction) in total cholesterol vs vehicle control [5],improvement (reduction) in triglycerides vs vehicle control [5],time taken to reach peak plasma triglyceride levels after oral fat loading [6],"Cmax ([7]; C57bl/6J, mouse, plasma, po, 9 mg/kg)","AUClast [7, 9]","Tmax [7, 9]","AUClast [8, 10]","Tmax [8, 10]","Cmax ([8]; Golden Syrian, hamster, plasma, ip, 6 mg/kg)","oral bioavailability in hamsters compared with mice ([8]; hamster, oral)"
"N[C@@H](CC(=O)N1CCn2c(nnc2C(F)(F)F)C1)Cc1cc(F)c(F)cc1F [sitagliptin, reference compound]",higher,,,,,,,,,,,,,,,
"CN(C(=O)c1c(Oc2ccc(F)cc2)nc2ncccn12)c1ccc(Cl)cc1 [TRC210258, N-(4-chlorophenyl)-2-(4-fluorophenoxy)-N-methylimidazo [1,2-a] pyrimidine-3-carboxamide]",higher,221 nM,significant induction of GLP1 secretion,trend toward amelioration,26.2%,32%,25.4%,28.3%,120 min,59.4 ± 22.2 ng/mL,525.7 ± 127.0 ng·h/mL,2.25 ± 1.25 h,726.2 ± 223.8 ng·h/mL,1.5 ± 0.71 h,78.7 ± 31.8 ng/mL,lower oral bioavailability
